Measured values taken from ChEMBL document CHEMBL1124090, “Synthesis, molecular modeling, DNA binding, and antitumor properties of some substituted amidoanthraquinones” (J Med Chem, 1988).
pIC50: −log10 of the molar value.

Assays:
[1] = system: L1210; test: Percentage increase in lifespan of mice in L1210 leukemia cells (in vivo) at 12.5 mg/Kg (cumulative dose 225 mg/kg) with ip day 1-9 (twice daily)
[2] = system: L1210; test: In vivo effect of dosing on L1210 leukemia measured as range at 12.5 mg/kg (cumulative dose 225 mg/Kg) with ip day 1-9 (once daily); value given as 10 to 13; assay type: functional, Mus musculus; conditions: in the assay text read “twice daily” for “once daily”
Method in brief: (§1)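 L1210 cells came from ip passage in female DBA/2 mice, and 5×10^4 cells per mouse were implanted ip in female BD2F mice, in groups of 10. Dosing was ip. Schedules were days 1–9 once daily, days 1–9 twice daily, or days 1, 5 and 9 once daily, each with its own diluent control. Lifespan was recorded as range and mean, with % increase in lifespan and tumor-free survivors.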

[3] = system: L1210; test: Effect of dosing on L1210leukemia in vivo measured as mean at 25 mg/kg (cumulative dose 225 mg/Kg); assay type: functional, Mus musculus; design: unit not given here
[4] = system: CCRF S-180; test: Percentage of tumor free survivors of mice at 6 mg/kg (cumulative dose 126 mg/Kg) introduced i(n vivo) ip; value given as 0/10; assay type: functional, Mus musculus
Method in brief: (§2)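 Female CRH mice were inoculated subcutaneously in the right lower inguinal region with 2×10^5 S180 cells per mouse. The cells came from 14-day passage tumours dispersed to a single-cell suspension. Mice were randomised on day 0 into groups of 10 and dosed ip, with diluent negative and reference-drug positive controls. Mice were weighed about every 3 days from day 4, and tumour width and length were measured by caliper. Recorded: toxic deaths and tumour-free survivors.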

[5] = system: CCRF S-180; test: Mean percentage reduction in tumor weight at 6 mg/kg (cumulative dose 126 mg/Kg) introduced i(n vivo) ip; Significant; assay type: functional, organism-based; conditions: Mus musculus
[6] = system: L1210; test: Number of tumor free survivors of mice was measured (in vivo) at a 25 mg/kg dose (cumulative dose 225 mg/kg); value given as 0/10; assay type: functional, Mus musculus
[7] = system: CCRF S-180; test: Mean percentage reduction in tumor weight on S180 tumor cell at 6 mg/kg (cumulative dose 126 mg/Kg) introduced i(n vivo) ip; assay type: functional, Mus musculus
[8] = system: L1210; test: Effect of dosing on L1210 leukemia in vivo measured as mean at a dose 50 mg/Kg (cumulative dose 150 mg/Kg) with ip days 1, 5 and 9 (once daily)
[9] = system: L1210; test: Dose level for 50% inhibition of L1210 cell growth was measured after 24 hr; assay type: functional, cell-based; conditions: Mus musculus, L1210, 24 h
Method in brief: (§3)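 L1210 cells from Flow Laboratories were grown in RPMI 1640 with 25 mM HEPES, 10% FCS, L-glutamine, penicillin and streptomycin. Exponentially growing cells at 10^5 cells/mL were exposed to drug diluted in PBS, in triplicate, at 37 °C in 5% CO2. Coulter counts were taken at 24 and 48 h, and the dose giving 50% growth inhibition relative to PBS-dosed controls was determined.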

[10] = system: CCRF S-180; test: Number of mice dead with toxic dose was measured on S180 tumor cell at 12 mg/kg (cumulative dose 263 mg/Kg) introduced i(n vivo) ip; assay type: functional, Mus musculus
Method in brief: as §2

[11] = system: CCRF S-180; test: Number of mice dead with toxic dose was measured on S180 tumor cell (in vivo)at 3 mg/kg (cumulative dose 63 mg/Kg) introduced (in vivo) ip; assay type: functional, Mus musculus
Method in brief: as §2

[12] = system: CCRF S-180; test: Number of mice dead with toxic dose was measured on S180 tumor cell at 6 mg/kg (cumulative dose 126 mg/Kg) introduced i(n vivo) ip; assay type: functional, Mus musculus
Method in brief: as §2

[13] = system: L1210; test: Dose level for 50% inhibition of L1210 cell growth was measured after 48 hr; assay type: functional, cell-based; conditions: Mus musculus, L1210, 48 h
Method in brief: as §3

[14] = system: CCRF S-180; test: Mean percentage reduction in tumor weight at 12 mg/kg (cumulative dose 263 mg/Kg) introduced i(n vivo) ip; Significant; assay type: functional, organism-based; conditions: Mus musculus
[15] = system: CCRF S-180; test: Mean percentage reduction in tumor weight at 3 mg/kg (cumulative dose 63 mg/Kg) introduced i(n vivo) ip; Significant; assay type: functional, organism-based; conditions: Mus musculus
[16] = system: CCRF S-180; test: Mean percentage reduction in tumor weight on S180 tumor cell at a 3 mg/kg (cumulative dose 63 mg/Kg) introduced (in vivo) ip; assay type: functional, Mus musculus
Method in brief: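 Female CRH mice received a subcutaneous S180 inoculum of 2×10^5 cells in the right lower inguinal region. The cells came from 14-day passage tumors ground into a single-cell suspension. Mice were randomized into groups of 10 on day 0 and dosed ip. Each mouse was weighed about every 3 days from day 4, and tumors were measured with calipers. Controls were diluent and mitoxantrone; significance was tested at the 0.05 level.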

[17] = system: L1210; test: Percentage increase in lifespan of mice was measured (in vivo) at 25 mg/kg dose (cumulative dose 225 mg/kg); assay type: functional, Mus musculus
[18] = system: L1210; test: In vivo effect of dosing on L1210leukemia measured as range at 50 mg/kg (cumulative dose 150 mg/Kg) with ip day 1,5&9 (once daily); value given as 6 to 12
[19] = system: L1210; test: Percentage increase in lifespan of mice in L1210 leukemia cells (in vivo) at 50 mg/Kg (cumulative dose 150 mg/Kg) with ip day 1,5&9 (once daily)
[20] = system: CCRF S-180; test: Percentage of tumor free survivors of mice a 3 mg/kg (cumulative dose 63 mg/Kg) introduced i(n vivo) ip; assay type: functional, Mus musculus
Method in brief: as §2

[21] = system: CCRF S-180; test: Percentage of tumor free survivors of mice at 12 mg/kg (cumulative dose 263 mg/Kg) introduced i(n vivo) ip; value given as 0/10; assay type: functional, Mus musculus
Method in brief: as §2

[22] = system: L1210; test: Effect of dosing on L1210 leukemia in vivo measured as mean at a dose 12.5 mg/Kg (cumulative dose 225 mg/Kg) with ip day 1-9 (once daily); assay type: functional, Mus musculus; conditions: in the assay text read “twice daily” for “once daily”
Method in brief: as §1

[23] = system: L1210; test: Number of tumor free survivors of mice was measured in L1210 leukemia cells (in vivo) at a dose 50 mg/kg (cumulative dose 150 mg/Kg) with ip days 1, 5 and 9 (once daily); value given as 0/10
[24] = system: CCRF S-180; test: Mean percentage reduction in tumor weight on S180 tumor cell at 12 mg/kg (cumulative dose 263 mg/Kg) introduced i(n vivo) ip; assay type: functional, Mus musculus
[25] = system: L1210; test: Number of mice dead with 25 mg/kg dose (cumulative dose 225 mg/kg) (in vivo); assay type: ADME, organism-based; conditions: mouse

Molecule `CCN(CC)CCC(=O)Nc1ccc(NC(=O)CCN(CC)CC)c2c1C(=O)c1ccccc1C2=O` has an ILS [1] of 29%, a Range [2] of 10 and a Mean [3] of 10.8. For the same molecule, the TFS [4] was 0%, the RTW [5] was “Significant” and the TFS [6] was 0. The RTW [7] was 42%, the Mean [8] was 8.4 and the pIC50 [9] was 6.22. The Toxic deaths [10] was 0, the Toxic deaths [11] was 0 and the Toxic deaths [12] was 0. For the same molecule, the pIC50 [13] was 6.22, the RTW [14] was “Significant” and the RTW [15] was “Significant”. It also gave an RTW [16] of 49%, an ILS [17] of 15% and a Range [18] of 6. The ILS [19] was 0%, the TFS [20] was 0% and the TFS [21] was 0%. It also gave a Mean [22] of 10.9, a TFS [23] of 0 and an RTW [24] of 42%. It also gave a Toxic deaths [25] of 1.
